The target in one series is T1, Liver carboxylesterase 1 (Homo sapiens, UniProt P23141).
T1 sequence (P23141 whole entry): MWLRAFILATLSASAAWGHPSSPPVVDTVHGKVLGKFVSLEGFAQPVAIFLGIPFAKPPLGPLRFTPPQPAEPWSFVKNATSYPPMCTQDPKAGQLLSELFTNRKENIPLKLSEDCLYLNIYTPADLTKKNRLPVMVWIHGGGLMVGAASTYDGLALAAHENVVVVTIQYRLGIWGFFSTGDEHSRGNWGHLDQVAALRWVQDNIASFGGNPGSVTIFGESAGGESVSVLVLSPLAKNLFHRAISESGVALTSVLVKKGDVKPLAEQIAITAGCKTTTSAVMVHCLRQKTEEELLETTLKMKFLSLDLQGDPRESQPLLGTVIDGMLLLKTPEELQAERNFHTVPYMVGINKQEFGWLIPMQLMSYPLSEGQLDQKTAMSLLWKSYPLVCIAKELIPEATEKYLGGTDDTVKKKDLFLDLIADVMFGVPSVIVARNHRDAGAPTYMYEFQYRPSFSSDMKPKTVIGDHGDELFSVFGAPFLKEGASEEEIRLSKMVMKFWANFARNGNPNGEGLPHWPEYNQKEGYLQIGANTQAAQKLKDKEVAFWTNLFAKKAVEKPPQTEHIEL
Briefly: Inhibition of human recombinant CES1 expressed in baculovirus infected BTI insect cells using 4-NPA as substrate by spectrophotometric analysis. The procedure, abridged: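 Recombinant hCES1 (baculovirus/BTI insect cells), 0.02 unit/mL, in 0.1 M K/Na phosphate pH 7.4, 25 °C; compound (DMSO, 2% v/v final) preincubated 10 min, then 1 mM 4-nitrophenyl acetate added; 4-nitrophenol release read at 405 nm against enzyme-free blank. IC50 from eight concentrations (10^-12–10^-4 M) relative to inhibitor-free control.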

The target in series [1] is T2, Cholinesterase (Equus caballus, UniProt P81908). In words: Inhibition of equine serum BuChE using […] as substrate preincubated for 10 mins followed by substrate addition by Ellman's method. (In general: In Ellman's method for cholinesterases, released thiocholine reacts with DTNB.)
T2 sequence (P81908 whole entry): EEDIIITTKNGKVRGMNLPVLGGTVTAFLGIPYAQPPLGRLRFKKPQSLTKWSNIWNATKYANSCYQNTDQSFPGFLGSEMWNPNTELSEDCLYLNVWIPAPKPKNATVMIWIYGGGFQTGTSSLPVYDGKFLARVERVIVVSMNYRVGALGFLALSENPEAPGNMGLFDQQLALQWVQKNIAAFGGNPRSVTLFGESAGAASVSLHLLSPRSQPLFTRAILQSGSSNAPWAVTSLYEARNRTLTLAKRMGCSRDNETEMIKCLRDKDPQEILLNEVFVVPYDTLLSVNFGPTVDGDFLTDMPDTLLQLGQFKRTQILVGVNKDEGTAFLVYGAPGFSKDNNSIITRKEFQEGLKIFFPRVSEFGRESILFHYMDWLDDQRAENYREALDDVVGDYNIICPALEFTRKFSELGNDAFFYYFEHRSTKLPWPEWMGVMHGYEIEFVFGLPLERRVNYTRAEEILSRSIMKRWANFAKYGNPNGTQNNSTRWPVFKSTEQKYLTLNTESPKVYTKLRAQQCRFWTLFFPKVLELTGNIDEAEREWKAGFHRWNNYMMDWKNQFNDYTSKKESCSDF
A short description of series [2]: Antioxidant activity assessed as decrease in ABTS radical cation scavenging activity incubated for 24 hrs by UV-Vis spectrophotometric analysis. The class given is functional.
Series [3] addresses T3, Liver carboxylesterase (Sus scrofa, UniProt Q29550).
T3 sequence (Q29550 whole entry): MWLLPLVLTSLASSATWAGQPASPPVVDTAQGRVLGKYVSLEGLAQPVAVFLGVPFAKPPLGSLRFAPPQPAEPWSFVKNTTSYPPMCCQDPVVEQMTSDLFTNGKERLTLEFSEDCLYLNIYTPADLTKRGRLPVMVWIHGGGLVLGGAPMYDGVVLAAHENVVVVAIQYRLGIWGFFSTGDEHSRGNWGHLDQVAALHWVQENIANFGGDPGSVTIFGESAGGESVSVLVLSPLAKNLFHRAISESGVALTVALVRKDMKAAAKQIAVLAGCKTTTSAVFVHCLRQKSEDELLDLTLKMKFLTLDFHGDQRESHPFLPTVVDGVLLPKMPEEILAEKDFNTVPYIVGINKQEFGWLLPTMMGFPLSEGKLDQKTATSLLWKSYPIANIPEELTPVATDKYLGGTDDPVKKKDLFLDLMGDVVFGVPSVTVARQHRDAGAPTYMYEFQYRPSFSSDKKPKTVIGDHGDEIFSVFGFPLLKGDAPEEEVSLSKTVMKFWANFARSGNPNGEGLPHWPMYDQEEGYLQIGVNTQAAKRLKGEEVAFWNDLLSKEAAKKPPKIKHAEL
In words: Non-competitive inhibition of porcine liver carboxylesterase by double reciprocal Lineweaver-Burk plot analysis. The settings on record: pig. Type of series: tissue-based. The procedure, abridged:
(§1)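 Porcine liver CES residual activity measured with 3 increasing inhibitor concentrations and 5–6 decreasing 4-nitrophenyl acetate concentrations after 10 min preincubation at 25 °C; parallel inhibitor-free controls. Initial velocities plotted as Lineweaver–Burk double-reciprocal plots to derive mechanism and steady-state inhibition constants; each experiment in triplicate.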

Series [4] concerns the target Cholinesterase (Equus caballus) (UniProt P81908). Briefly: Non-competitive inhibition of equine serum BuChE by double reciprocal Lineweaver-Burk plot analysis. The procedure, abridged: (§2)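 Residual activity measured with 3 increasing inhibitor concentrations and 5–6 decreasing substrate concentrations (ATCh for AChE, BTCh for BChE), DTNB read-out, 0.1 M K/Na phosphate pH 7.5, 25 °C; 10 min enzyme–inhibitor preincubation before substrate; no-inhibitor parallel control; triplicate; mechanism from Lineweaver-Burk plots.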

Series [5] has as its target T2, Cholinesterase. Briefly: Competitive inhibition of equine serum BuChE by double reciprocal Lineweaver-Burk plot analysis. The procedure, abridged: as §2
In series [6] the target is T4, Acetylcholinesterase (Homo sapiens, UniProt P22303). In words: Non-competitive inhibition of human erythrocyte AChE by double reciprocal Lineweaver-Burk plot analysis. The procedure, abridged: as §2
T4 sequence (P22303 whole entry): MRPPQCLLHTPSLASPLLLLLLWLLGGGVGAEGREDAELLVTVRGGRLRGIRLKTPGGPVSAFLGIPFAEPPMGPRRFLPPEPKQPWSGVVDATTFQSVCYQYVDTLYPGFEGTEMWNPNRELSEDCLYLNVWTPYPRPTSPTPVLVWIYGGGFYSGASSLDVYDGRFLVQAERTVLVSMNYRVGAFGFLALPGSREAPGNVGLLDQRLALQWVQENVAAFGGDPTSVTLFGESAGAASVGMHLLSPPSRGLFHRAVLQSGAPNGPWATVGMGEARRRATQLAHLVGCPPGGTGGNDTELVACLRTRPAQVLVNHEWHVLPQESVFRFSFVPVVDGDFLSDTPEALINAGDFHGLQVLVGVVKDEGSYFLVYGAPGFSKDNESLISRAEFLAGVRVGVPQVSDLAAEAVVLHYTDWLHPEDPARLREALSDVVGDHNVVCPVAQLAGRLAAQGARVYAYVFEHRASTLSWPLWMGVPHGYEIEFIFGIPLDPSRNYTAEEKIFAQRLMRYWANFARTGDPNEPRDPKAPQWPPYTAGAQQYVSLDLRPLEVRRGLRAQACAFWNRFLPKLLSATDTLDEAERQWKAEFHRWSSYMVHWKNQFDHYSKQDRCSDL
In series [7] the target is T3, Liver carboxylesterase. Briefly: Inhibition of porcine liver carboxylesterase using 4-NPA as substrate preincubated for 10 mins followed by substrate addition by spectrophotometric analysis. The class given is tissue-based. The procedure, abridged:
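Porcine liver CES, 0.02 unit/mL, in 0.1 M K/Na phosphate pH 8.0, 25 °C; compound in DMSO (2% v/v final) preincubated 10 min, then 1 mM 4-nitrophenyl acetate; 4-nitrophenol read at 405 nm, enzyme-free blanks. Screening at 20 μM in three separate experiments; IC50 from eight concentrations between 10^-12 and 10^-4 M, residual activity relative to inhibitor-free control.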

Series [8] has as its target T3, Liver carboxylesterase. In words: Competitive inhibition of porcine liver carboxylesterase by double reciprocal Lineweaver-Burk plot analysis. The class given is tissue-based. The method in brief: as §1
In series [9] the target is T4, Acetylcholinesterase. In words: Competitive inhibition of human erythrocyte AChE by double reciprocal Lineweaver-Burk plot analysis. The method in brief:
as §2

Series [10] in a line: Antioxidant activity assessed as trolox equivalent of ABTS radical cation scavenging activity incubated for 24 hrs by UV-Vis spectrophotometric analysis. Type of series: functional.
Series [11] has as its target T4, Acetylcholinesterase. In words: Inhibition of human erythrocyte AChE using acetylthiocholine iodide as substrate preincubated for 10 mins followed by substrate addition by Ellman's method.
Series [12] in a line: Acute toxicity in CD-1 mouse assessed as effect on mouse death at 600 mg/kg, ip measured after 14 days. Type of series: organism-based. The settings on record: in vivo, 336 h, time 14 day. The procedure, abridged:
(§3)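 CD-1 mice given compound intraperitoneally in 2% (w/v) starch mucilage, three animals per dose group; lethality observed over 14 days; procedure based on OECD recommendations.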

Series [13] is described as follows: Cytotoxicity against human FetMSC cells assessed as reduction in cell viability after 72 hrs by MTT assay. The class given is cell-based. The procedure, abridged: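 Human fetal MSC (bone-marrow fibroblast-like, nonimmortalized; ≤10–15 passages) grown in F12/DMEM with 10% FBS, 3 mM L-glutamine, penicillin/streptomycin. Seeded at 6×10^3 cells/well; after 24 h, medium replaced with compound at 100, 250, 500 μM for 72 h; controls 0.1% DMSO. MTT 0.5 mg/ml for 4 h, formazan dissolved in DMSO, read at 570 nm; control = 100%.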
(In general: Tetrazolium assays rely on reduction of a dye to a coloured formazan, in cell work by metabolically active cells.)

The nature of series [14]: Acute toxicity in ip dosed CD-1 mouse observed for 14 days. The class given is organism-based. The settings on record: in vivo, time 14 day. The procedure, abridged: as §3
Series [15] in a line: Acute toxicity in CD-1 mouse assessed as effect on mouse death at 900 mg/kg, ip measured after 14 days. Type of series: organism-based. The settings on record: in vivo, 336 h, time 14 day. The method in brief:
as §3

The term IC50 denotes the midpoint of a concentration-inhibition curve. A word on the Ki: it is a dissociation constant, usually derived from enzyme kinetics or from competition with a known ligand. Low readings indicate higher affinity, high ones lower affinity. The LD50 is the dose at which mortality reaches 50%. A higher LD50 goes with a less toxic substance.

Cholinesterase (Equus caballus), sequence (P81908 whole entry): as the sequence (P81908 whole entry) above

For `COC(=O)/C(=N\Nc1ccc(C)cc1)C(=O)C(F)(F)F`, the IC50 at Liver carboxylesterase 1 came to 0.0163 µM; against Cholinesterase [1], 33 µM; in [2], 21.2 µM; at Liver carboxylesterase [7], 0.0278 µM; on Acetylcholinesterase [11] it was 28.3 µM. In addition, the alphaKi came out at 82.2 nM on Liver carboxylesterase [3], 72.7 µM in [4] and 139 µM at Acetylcholinesterase [6]. Also, the Ki on Cholinesterase [5] was 29.2 µM; at Liver carboxylesterase [8] it was 0.014 µM; at Acetylcholinesterase [9] it was 10.1 µM. Besides, in series [10], the Activity was 0.98.

As to `CCOC(=O)/C(=N\Nc1ccccc1)C(=O)C(F)(F)F`, the IC50 at Liver carboxylesterase 1 is 0.0061 µM; at Cholinesterase [1], 8.42 µM; in series [2] it was 26.7 µM; at Liver carboxylesterase [7], 0.00614 µM; in [13] it was more than 500 µM; against Acetylcholinesterase [11], 3.22 µM. Besides, the Activity result in [12] is “Non-Toxic”; in series [10], 0.8. The molecule further returned an LD50 at 336 h in [14] of 600 mg/kg.

On to `CCOC(=O)/C(=N\Nc1ccc(C)cc1)C(=O)C(F)(F)F`, for which the IC50 at Liver carboxylesterase 1 is 0.00292 µM; on Cholinesterase [1], 8.34 µM; in [2] it was 21.4 µM; on Liver carboxylesterase [7], 0.00741 µM; in series [13] it was more than 500 µM; against Acetylcholinesterase [11] it was 7.32 µM. Also, the Activity entry in series [15] was “Non-Toxic”; in series [10], 0.95. Further, the LD50 at 336 h in series [14] was determined as 900 mg/kg.

For the origin of these results see ChEMBL document CHEMBL4819068, “Novel potent bifunctional carboxylesterase inhibitors based on a polyfluoroalkyl-2-imino-1,3-dione scaffold” (Eur J Med Chem, 2021).
